Experimental data as given in ChEMBL document CHEMBL3877262, “Synthesis and antioxidant evaluation of desmethylxanthohumol analogs and their dimers” (Eur J Med Chem, 2017).
The source made the active and inactive calls. No cut-off for these calls is given here.

Experiments:
[1] = Cytotoxicity against HUVEC measured after 48 hrs by MTT assay; format: toxicity, cell-based; conditions: human, HUVEC cells
In short: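 HUVECs were seeded at 5×10^3 cells/well for 24 h, then exposed to compounds dissolved in DMSO for 48 h. MTT (5 mg/ml) was added for 4 h, cells solubilized in DMSO and OD read at 490 nm. IC50 was derived from mean OD of triplicate tests.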

[2] = species: Rattus norvegicus; test: Cytotoxicity against rat PC12 cells at 200 uM measured after 48 hrs by MTT assay; format: toxicity, cell-based; conditions: pc-12, 48 h
[3] = species: Rattus norvegicus; test: Cytotoxicity against rat PC12 cells at 100 uM measured after 48 hrs by MTT assay; format: toxicity, cell-based; conditions: pc-12, 48 h
[4] = Antioxidant activity against H2O2-induced oxidative stress in rat PC12 cells assessed as viable cells at 100 uM pretreated for 0.5 hrs followed by H2O2 challenge measured after 2 hrs by MTT assay (reference value: 25.47%); format: functional; conditions: PC-12, read-out: Activity
[5] = test system: PC-12; test: Cytoprotective activity against H2O2-induced oxidative stress in rat PC12 cells assessed as viable cells at 10 uM pretreated for 0.5 hrs followed by H2O2 challenge measured after 2 hrs by Annexin-V-FITC/propidium iodide staining based flow cytometry (reference value: 94.1 %); format: functional; conditions: read-out: Activity
[6] = test system: PC-12; test: Cytoprotective activity against H2O2-induced oxidative stress in rat PC12 cells assessed as early apoptotic cells at 10 uM pretreated for 0.5 hrs followed by H2O2 challenge measured after 2 hrs by Annexin-V-FITC/propidium iodide staining based flow cytometry (reference value: 1.1 %); format: functional
[7] = test system: PC-12; test: Cytoprotective activity against H2O2-induced oxidative stress in rat PC12 cells assessed as late apoptotic cells at 10 uM pretreated for 0.5 hrs followed by H2O2 challenge measured after 2 hrs by Annexin-V-FITC/propidium iodide staining based flow cytometry (reference value: 2.3 %); format: functional
[8] = test system: PC-12; test: Cytoprotective activity against H2O2-induced oxidative stress in rat PC12 cells assessed as necrotic cells at 10 uM pretreated for 0.5 hrs followed by H2O2 challenge measured after 2 hrs by Annexin-V-FITC/propidium iodide staining based flow cytometry (reference value: 2.4 %); format: functional
[9] = test system: PC-12; test: Cytoprotective activity against H2O2-induced oxidative stress in rat PC12 cells assessed as lactate dehydrogenase release at 10 uM pretreated for 30 mins followed by H2O2 challenge measured after 2 hrs by spectrophotometric method (reference value: 479.77 U/L); format: functional
[10] = Antioxidant activity against H2O2-induced oxidative stress in rat PC12 cells assessed as 8-OHdG level at 10 uM pretreated for 0.5 hrs followed by H2O2 challenge measured after 2 hrs (reference value: 123.97 ng/L); format: functional, PC-12
[11] = Antioxidant activity against H2O2-induced oxidative stress in rat PC12 cells assessed as GSH level per gram of protein at 10 uM pretreated for 0.5 hrs followed by H2O2 challenge measured after 2 hrs by GSH peroxidase assay (reference value: 59.93 umol); format: functional, PC-12
[12] = Antioxidant activity assessed as vitamin-c equivalent measured after 20 mins by FRAP assay; format: functional
[13] = Antioxidant activity assessed as ABTS radical scavenging activity measured after 10 mins by ABTS assay; format: functional
In short: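 ABTS (10 mM in sodium acetate) oxidised with H2O2 and held 12 h in the dark. It was diluted to A650 0.70 and mixed with compound, shaken 30 s, and A650 read after 10 min. EC50 by nonlinear regression from three independent experiments.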

[14] = test system: PC-12; test: Cytoprotective activity against H2O2-induced oxidative stress in rat PC12 cells assessed as morphological changes at 10 uM pretreated for 0.5 hrs followed by H2O2 challenge measured after 2 hrs; format: functional, cell-based
In short: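 PC12 cells were handled as in the H2O2/MTT model: compound at 10 µM for 0.5 h, then H2O2 (100 µM) for 2 h. Morphology (shrinkage, blebbing) was viewed at 200×. Control cells received medium with 0.1% DMSO only. Gallic acid (10 µM) was the positive control.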

With `CC(C)=CCc1c(O)cc(O)c(C(=O)/C=C/c2ccc(O)cc2)c1O` [DEMETHYLXANTHOHUMOL] the IC50 at 48 h [1] was 18.9 µM, the Activity [2] was “Toxic” and the Activity [3] was “Toxic”.

Work on `CC1(C)C=Cc2c(O)cc(O)c(C(=O)/C=C/c3cccc(O)c3O)c2O1` yielded a viability at 100 µM [4] of 54.5%.

With `CC1(C)C=Cc2c(O)c(Cc3c(O)c4c(c(C(=O)/C=C/c5cccc(O)c5O)c3O)OC(C)(C)C=C4)c(O)c(C(=O)/C=C/c3cccc(O)c3O)c2O1` the viability at 100 µM [4] was 77.5%.

Compound `CC1(C)C=Cc2c(O)c(Cc3c(O)c4c(c(C(=O)/C=C/c5ccc(O)cc5O)c3O)OC(C)(C)C=C4)c(O)c(C(=O)/C=C/c3ccc(O)cc3O)c2O1` has a viability at 100 µM [4] of 43.4%.

Work on `CC1(C)C=Cc2c(O)cc(O)c(C(=O)/C=C/c3ccc(O)cc3O)c2O1` yielded a viability at 100 µM [4] of 24.1%.

In the case of `O=C(O)c1cc(O)c(O)c(O)c1` [GALLIC ACID], the viability at 100 µM [4] is reported as 88.9%, the viability at 10 µM [5] is reported as 81.9% and the Activity [6] is reported as 0.5%. The Activity [7] was 13.4%, the Activity [8] was 4.2% and the Activity [9] was 326.59 U/L. The Activity [10] was 85.7 ng/L, the Activity [11] was 99.73 µmol and the Activity [12] was 531 mgequiv/mmol. For the same compound, the EC50 [13] was 0.35 µM.

With `CC1(C)C=Cc2c(O)cc(O)c(C(=O)/C=C/c3ccc(O)cc3)c2O1` the IC50 at 48 h [1] was 41.1 µM, the Activity [2] was “Toxic” and the Activity [3] was “Toxic”. The viability at 100 µM [4] was 20.6%.

Work on `CC1(C)C=Cc2c(O)c(Cc3c(O)c4c(c(C(=O)/C=C/c5ccc(O)cc5)c3O)OC(C)(C)C=C4)c(O)c(C(=O)/C=C/c3ccc(O)cc3)c2O1` yielded a viability at 100 µM [4] of 44.9%.

Compound `CC1(C)C=Cc2c(O)cc(O)c(C(=O)/C=C/c3ccc(O)c(O)c3O)c2O1` has a viability at 100 µM [4] of 84%.

For `CC1(C)C=Cc2c(O)c(Cc3c(O)c4c(c(C(=O)/C=C/c5ccc(O)c(O)c5O)c3O)OC(C)(C)C=C4)c(O)c(C(=O)/C=C/c3ccc(O)c(O)c3O)c2O1`, the viability at 100 µM [4] was 85.2%, the Activity [14] was “Active” and the viability at 10 µM [5] was 95.6%. For the same compound, the Activity [6] was 1.1%, the Activity [7] was 2.7% and the Activity [8] was 0.5%. It also gave an Activity [9] of 251.45 U/L, an Activity [10] of 62.8 ng/L and an Activity [11] of 105.71 µmol. For the same compound, the Activity [12] was 648 mgequiv/mmol and the EC50 [13] was 0.54 µM.
